Laboratory results published in ChEMBL document CHEMBL1143334, “Peri-substituted hexahydro-indolones as novel, potent and selective human EP3 receptor antagonists” (Bioorg Med Chem Lett, 2009).
Converted amounts (≈) assume the structure as drawn. The source made the active and inactive calls. The rule behind the calls is not given here.

Key:
[1] = target: T1, Prostaglandin E2 receptor EP3 subtype (Homo sapiens, UniProt P43115); experiment: Displacement of [3H]PGE2 from human EP3 receptor
T1 sequence (P43115 whole entry): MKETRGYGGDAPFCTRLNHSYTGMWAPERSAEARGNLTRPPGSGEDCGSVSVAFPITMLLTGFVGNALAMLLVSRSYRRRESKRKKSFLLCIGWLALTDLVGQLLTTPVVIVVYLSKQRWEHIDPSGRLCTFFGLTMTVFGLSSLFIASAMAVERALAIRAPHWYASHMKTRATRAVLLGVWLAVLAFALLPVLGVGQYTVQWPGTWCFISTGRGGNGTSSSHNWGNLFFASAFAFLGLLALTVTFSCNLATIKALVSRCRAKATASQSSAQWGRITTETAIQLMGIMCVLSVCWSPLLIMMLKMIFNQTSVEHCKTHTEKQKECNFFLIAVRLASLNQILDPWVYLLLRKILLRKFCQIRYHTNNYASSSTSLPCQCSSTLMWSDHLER
Procedure, shortened: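 Displacement of [3H]-PGE2 from human EP3 receptor membrane preparations was run in buffer. IC50 values come from at least three experiments each.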

[2] = target: T2, Prostaglandin E2 receptor EP3 subtype (Homo sapiens) (UniProt P43115); experiment: Ratio of IC50 for human EP3 receptor in presence of 10% human serum to IC50 for human EP3 receptor in buffer
T2 sequence (whole entry): T1 sequence (P43115 whole entry)
Procedure, shortened: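 Displacement of [3H]-PGE2 from human EP3 membrane preparations was run both with 10% human serum and in buffer alone. Fold-shift is IC50 with serum divided by IC50 in buffer.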

[3] = Metabolic stability in rat liver microsomes after 30 mins; assay type: ADME, Microsome; conditions: read-out: Stability
Procedure, shortened: (§1)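 Compound was incubated 30 min with liver microsomes from each species. Percent parent remaining was measured by LC/MS/MS.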

[4] = Metabolic stability in human liver microsomes after 30 mins; assay type: ADME, Microsome; conditions: read-out: Stability; procedure, shortened: as §1
[5] = target: T1, Prostaglandin E2 receptor EP3 subtype; experiment: Antagonist activity at human EP3 receptor expressed in CHO-K1 cells assessed as reversal of inhibition of forskolin-induced cAMP production; assay type: functional, cell-based
Procedure, shortened: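 CHO-K1 cells stably expressing human EP3 were exposed to increasing test compound concentrations for 10 min at 37 °C, with 5 μM forskolin plus 5 nM PGE2 present. Read-out was the block of PGE2's inhibition of the forskolin-induced cAMP rise, giving IC50.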

[6] = target: T3, Prostaglandin E2 receptor EP4 subtype (Homo sapiens, UniProt P35408); experiment: Binding affinity to human EP4 receptor by radioligand binding assay
T3 sequence (P35408 whole entry): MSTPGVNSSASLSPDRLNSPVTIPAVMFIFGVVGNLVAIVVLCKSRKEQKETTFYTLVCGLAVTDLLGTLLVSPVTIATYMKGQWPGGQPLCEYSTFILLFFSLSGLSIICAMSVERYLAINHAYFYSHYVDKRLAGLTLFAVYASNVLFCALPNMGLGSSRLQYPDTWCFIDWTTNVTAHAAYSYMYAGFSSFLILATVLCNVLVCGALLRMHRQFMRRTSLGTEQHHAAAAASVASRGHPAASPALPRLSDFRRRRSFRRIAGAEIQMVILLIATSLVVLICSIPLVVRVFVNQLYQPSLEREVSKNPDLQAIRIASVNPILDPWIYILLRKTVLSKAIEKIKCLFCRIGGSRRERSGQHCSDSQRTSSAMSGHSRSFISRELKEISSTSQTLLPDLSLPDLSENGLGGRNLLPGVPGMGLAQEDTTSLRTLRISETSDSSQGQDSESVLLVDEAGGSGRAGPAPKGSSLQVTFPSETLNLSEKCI

[7] = species on record: Homo sapiens; experiment: Selectivity of human FP receptor over human EP3 receptor
[8] = target: Prostaglandin F2-alpha receptor (Homo sapiens, UniProt P43088); experiment: Binding affinity to human FP receptor by radioligand binding assay
Prostaglandin F2-alpha receptor, sequence (P43088 whole entry): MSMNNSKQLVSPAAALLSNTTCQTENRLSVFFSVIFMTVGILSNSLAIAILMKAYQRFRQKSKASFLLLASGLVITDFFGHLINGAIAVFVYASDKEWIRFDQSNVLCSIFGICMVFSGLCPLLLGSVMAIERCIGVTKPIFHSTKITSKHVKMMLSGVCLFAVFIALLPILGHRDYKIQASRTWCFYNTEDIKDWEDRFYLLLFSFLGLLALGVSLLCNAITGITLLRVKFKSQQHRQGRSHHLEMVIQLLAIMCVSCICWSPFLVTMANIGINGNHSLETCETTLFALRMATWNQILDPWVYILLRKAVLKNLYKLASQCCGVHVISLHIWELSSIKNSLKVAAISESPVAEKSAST

[9] = species on record: Homo sapiens; experiment: Selectivity of human EP4 receptor over human EP3 receptor
[10] = target: Prostaglandin E2 receptor EP2 subtype (Homo sapiens, UniProt P43116); experiment: Binding affinity to human EP2 receptor at 20 uM by radioligand binding assay
Prostaglandin E2 receptor EP2 subtype, sequence (P43116 whole entry): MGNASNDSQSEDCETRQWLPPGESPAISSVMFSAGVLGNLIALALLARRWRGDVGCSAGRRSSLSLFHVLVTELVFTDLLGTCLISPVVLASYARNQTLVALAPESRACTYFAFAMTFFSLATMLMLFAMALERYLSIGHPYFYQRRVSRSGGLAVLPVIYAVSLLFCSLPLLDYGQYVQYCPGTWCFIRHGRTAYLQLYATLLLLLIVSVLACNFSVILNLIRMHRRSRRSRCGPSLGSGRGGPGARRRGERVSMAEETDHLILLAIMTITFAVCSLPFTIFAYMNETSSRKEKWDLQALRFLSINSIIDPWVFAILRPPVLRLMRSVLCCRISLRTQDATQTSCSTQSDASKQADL

[11] = species on record: Homo sapiens; experiment: Selectivity of human EP1 receptor over human EP3 receptor
[12] = target: T4, Prostaglandin E2 receptor EP1 subtype (Homo sapiens, UniProt P34995); experiment: Binding affinity to human EP1 receptor by radioligand binding assay
T4 sequence (P34995 whole entry): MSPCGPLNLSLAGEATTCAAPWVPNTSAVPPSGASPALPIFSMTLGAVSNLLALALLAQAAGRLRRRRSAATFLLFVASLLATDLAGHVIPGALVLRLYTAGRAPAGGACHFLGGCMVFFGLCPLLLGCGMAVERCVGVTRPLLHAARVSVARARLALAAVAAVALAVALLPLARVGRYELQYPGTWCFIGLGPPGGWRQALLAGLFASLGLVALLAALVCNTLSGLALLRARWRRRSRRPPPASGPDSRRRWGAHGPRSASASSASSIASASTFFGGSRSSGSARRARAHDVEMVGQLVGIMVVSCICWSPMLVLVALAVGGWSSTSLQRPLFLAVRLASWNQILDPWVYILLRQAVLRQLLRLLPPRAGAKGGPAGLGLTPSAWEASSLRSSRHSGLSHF

[13] = species on record: Homo sapiens; experiment: Selectivity of human EP2 receptor over human EP3 receptor
[14] = target: T5, Prostaglandin E2 receptor EP1 subtype (Homo sapiens) (UniProt P34995); experiment: Binding affinity to human EP1 receptor at 20 uM by radioligand binding assay
T5 sequence (whole entry): T4 sequence (P34995 whole entry)

[15] = target: T3, Prostaglandin E2 receptor EP4 subtype; experiment: Binding affinity to human EP4 receptor at 20 uM by radioligand binding assay
[16] = Aqueous solubility in 50 mM PSB buffer at pH 7.4 by HPLC analysis; assay type: physicochemical
Procedure, shortened: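 Samples were stirred overnight in 50 mM PSB buffer, pH 7.4, then filtered. Concentration was measured by HPLC against a 5-point standard curve, giving thermodynamic solubility.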

SMILES | IC50 [1] [nM] | fold change (FC) [2] | remaining at 0.5 h [3] [%] | remaining at 0.5 h [4] [%] | also measured
CC12CCCC(/C=C/C(=O)NS(=O)(=O)c3ccc(F)cc3)=C1N(Cc1ccc(Cl)cc1Cl)C(=O)C2 (configuration not stated) | 15.2 | 21.2 | 64 | 70 | –
CC12CCCC(/C=C/C(=O)NS(=O)(=O)c3cc(F)cc(F)c3)=C1N(Cc1ccc(F)c(F)c1)C(=O)C2 (configuration not stated) | 9.2 | 217 | – | – | –
C[C@]12CCC[C@@H](CCC(=O)NS(=O)(=O)c3cc(F)c(F)cc3F)[C@H]1N(Cc1ccc(F)c(F)c1)C(=O)C2 | 557 | 25.7 | – | – | –
CC12CCCC(/C=C/C(=O)NS(=O)(=O)c3cccs3)=C1N(Cc1ccc(Cl)cc1Cl)C(=O)C2 (configuration not stated) | 57.2 | 25.2 | 79 | 78 | –
CC12CCCC(/C=C/C(=O)NS(=O)(=O)c3cc(Cl)cc(Cl)c3)=C1N(Cc1ccc(Cl)cc1Cl)C(=O)C2 (configuration not stated) | 9.8 | 61.2 | 62 | 70 | –
CC12CCCC(/C=C/C(=O)NS(=O)(=O)c3ccc(Cl)s3)=C1N(Cc1ccc(Cl)cc1Cl)C(=O)C2 (configuration not stated) | 13.4 | 6.9 | 68 | 75 | –
CC12CCCC(/C=C/C(=O)NS(=O)(=O)c3cc(Cl)c(Cl)s3)=C1N(Cc1cccc(F)c1)C(=O)C2 (configuration not stated) | 9.5 | 8.2 | 18 | 67 | –
COC(=O)C12CCCC(/C=C/C(=O)NS(=O)(=O)c3ccc(F)c(F)c3)=C1N(Cc1ccc(Cl)cc1Cl)C(=O)C2 (configuration not stated) | 20.6 | 22 | – | – | –
COc1cccc(CN2C(=O)CC3(C)CCCC(/C=C/C(=O)NS(=O)(=O)c4cc(F)cc(F)c4)=C23)c1 (configuration not stated) | 5.6 | 62.4 | – | – | –
Cc1cn(Cc2ccc(F)c(F)c2)c2c(/C=C/C(=O)NS(=O)(=O)c3cc(F)c(F)cc3F)cc(F)cc12 | – | – | – | – | solubility [16]: < 40 µg/mL
CC12CCCC(/C=C/C(=O)NS(=O)(=O)c3cc(Cl)c(Cl)s3)=C1N(Cc1ccc3ccccc3c1)C(=O)C2 (configuration not stated) | 6.8 | 7.4 | 54 | 64 | Selectivity ratio [7]: > 1000; IC50 [8]: 10200 nM; Selectivity ratio [9]: > 1000; Activity [10]: inactive; Activity [15]: inactive; Selectivity ratio [11]: > 1000; IC50 [12]: 6900 nM; Selectivity ratio [13]: > 1000
CC1C(=O)N(Cc2ccc(F)c(F)c2)c2c(/C=C/C(=O)NS(=O)(=O)c3cc(F)c(F)cc3F)cccc21 (configuration not stated) | – | – | – | – | solubility [16]: 1580 µg/mL (≈ 2950 µM)
COC(=O)C12CCCC(/C=C/C(=O)NS(=O)(=O)c3cc(F)c(F)cc3F)=C1N(Cc1ccc(Cl)cc1Cl)C(=O)C2 (configuration not stated) | 11.2 | 47.1 | – | – | –
COC(=O)C12CCCC(/C=C/C(=O)NS(=O)(=O)c3cc(Cl)c(Cl)s3)=C1N(Cc1ccc(F)c(F)c1)C(=O)C2 (configuration not stated) | 29.9 | 308 | – | – | –
COc1cccc(CN2C(=O)CC3(C)CCCC(/C=C/C(=O)NS(=O)(=O)c4cc(Cl)c(Cl)s4)=C23)c1 (configuration not stated) | 6.4 | 4.8 | 64 | 62 | Activity [14]: inactive; IC50 [5]: 5.8 nM; Selectivity ratio [7]: > 1000; IC50 [8]: 6100 nM; Selectivity ratio [9]: > 1000; Activity [10]: inactive; Activity [15]: inactive; Selectivity ratio [11]: > 1000; Selectivity ratio [13]: > 1000
CC12CCCC(/C=C/C(=O)NS(=O)(=O)c3cc(F)cc(F)c3)=C1N(Cc1ccc(F)cc1)C(=O)C2 (configuration not stated) | 84.1 | 5.4 | – | – | Activity [14]: inactive; Selectivity ratio [7]: > 1000; IC50 [8]: 4200 nM; Selectivity ratio [9]: > 1000; Activity [10]: inactive; Activity [15]: inactive; Selectivity ratio [11]: > 1000; Selectivity ratio [13]: > 1000

Second part, led by results:

IC50 [1] [nM] | fold change (FC) [2] | remaining at 0.5 h [3] [%] | remaining at 0.5 h [4] [%] | SMILES | also measured
3.8 | 33.7 | – | – | CC12CCCC(/C=C/C(=O)NS(=O)(=O)c3cc(F)cc(F)c3)=C1N(Cc1cccc(Cl)c1Cl)C(=O)C2 (configuration not stated) | –
2.5 | 15.9 | – | – | CC12CCCC(/C=C/C(=O)NS(=O)(=O)c3ccc(F)c(F)c3)=C1N(Cc1ccc(F)cc1)C(=O)C2 (configuration not stated) | –
3.4 | 7.8 | – | – | CC12CCCC(/C=C/C(=O)NS(=O)(=O)c3ccc(F)c(F)c3)=C1N(Cc1cccc(Cl)c1Cl)C(=O)C2 (configuration not stated) | IC50 [5]: 3.5 nM
1.8 | 33.2 | – | – | CC12CCCC(CCC(=O)NS(=O)(=O)c3cc(F)c(F)cc3F)=C1N(Cc1ccc(F)c(F)c1)C(=O)C2 (configuration not stated) | –
3.5 | 17.7 | 22 | 80 | CC12CCCC(/C=C/C(=O)NS(=O)(=O)c3cc(Cl)c(Cl)s3)=C1N(Cc1ccc(F)c(F)c1)C(=O)C2 (configuration not stated) | IC50 [5]: 5.2 nM
3.7 | 7 | 37 | 62 | CC12CCCC(/C=C/C(=O)NS(=O)(=O)c3cc(F)c(F)cc3F)=C1N(Cc1ccc(Cl)cc1Cl)C(=O)C2 (configuration not stated) | IC50 [6]: 20800 nM; Selectivity ratio [7]: > 1000; IC50 [8]: 7600 nM; Selectivity ratio [9]: > 1000; Activity [10]: inactive; Selectivity ratio [11]: > 1000; IC50 [12]: 11600 nM; Selectivity ratio [13]: > 1000
2.3 | 38.4 | 60 | 58 | CC12CCCC(/C=C/C(=O)NS(=O)(=O)c3cc(Cl)c(Cl)s3)=C1N(Cc1ccc(Cl)cc1Cl)C(=O)C2 (configuration not stated) | –
5.6 | 26.8 | 45 | 68 | CC12CCCC(/C=C/C(=O)NS(=O)(=O)c3cc(Cl)cc(Cl)c3)=C1N(Cc1ccc(F)c(F)c1)C(=O)C2 (configuration not stated) | IC50 [5]: 3.2 nM
4.3 | 5.8 | 50 | 49 | CC12CCCC(/C=C/C(=O)NS(=O)(=O)c3cc(F)c(F)cc3F)=C1N(Cc1cccc(Cl)c1Cl)C(=O)C2 (configuration not stated) | Activity [14]: inactive; IC50 [5]: 4.5 nM; Selectivity ratio [7]: > 1000; IC50 [8]: 7400 nM; Selectivity ratio [9]: > 1000; Activity [10]: inactive; Activity [15]: inactive; Selectivity ratio [11]: > 1000; Selectivity ratio [13]: > 1000
5.6 | 6.2 | 84 | 76 | COc1cccc(CN2C(=O)CC3(C)CCCC(/C=C/C(=O)NS(=O)(=O)c4cc(F)c(F)cc4F)=C23)c1 (configuration not stated) | –
2.2 | 16.3 | – | – | CC12CCCC(/C=C/C(=O)NS(=O)(=O)c3cc(Cl)c(Cl)s3)=C1N(Cc1cccc(Cl)c1)C(=O)C2 (configuration not stated) | –
3.4 | 18 | – | – | CC12CCCC(/C=C/C(=O)NS(=O)(=O)c3ccc(F)c(F)c3)=C1N(Cc1ccc(Cl)cc1Cl)C(=O)C2 (configuration not stated) | –
4.4 | 6.6 | 69 | 80 | CC12CCCC(/C=C/C(=O)NS(=O)(=O)c3cc(Cl)c(Cl)s3)=C1N(Cc1cccc(Cl)c1Cl)C(=O)C2 (configuration not stated) | IC50 [5]: 1.7 nM
3.8 | 3 | 50 | 74 | CC12CCCC(/C=C/C(=O)NS(=O)(=O)c3cc(Cl)c(Cl)s3)=C1N(Cc1ccc(F)cc1)C(=O)C2 (configuration not stated) | Activity [14]: inactive; Selectivity ratio [7]: > 1000; IC50 [8]: 27400 nM; Selectivity ratio [9]: > 1000; Activity [10]: inactive; Activity [15]: inactive; Selectivity ratio [11]: > 1000; Selectivity ratio [13]: > 1000
